We go through eleven molecules from ChEMBL document CHEMBL4304768, “Modifications at Arg and Ile Give Neurotensin(8-13) Derivatives with High Stability and Retained NTS1 Receptor Affinity” (ACS Med Chem Lett, 2019).

Series [1] in a line: Stability in human plasma assessed as percentage intact peptide at 100 uM incubated for 24 hrs by LC-HRMS analysis. As to conditions: read-out: Stability. Format: ADME, cell-free. The method, boiled down:
(§1)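 Peptides at 100 μM initial concentration in human plasma/PBS (1:2 v/v), incubated at 37 °C for up to 48 h (sampled at 10 min, 30 min, 1, 2, 6, 24, 48 h); intact peptide and fragments analysed by LC-HRMS. Values are means ± SEM from three independent experiments.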

Series [2] can be described thus: Stability in human plasma assessed as percentage intact peptide at 100 uM incubated for 10 mins by LC-HRMS analysis. Format: ADME, cell-free. As to conditions: read-out: Stability. An outline of the steps:
as §1

Series [3] is described as follows: Stability in human plasma assessed as half life at 100 uM by LC-HRMS analysis. Format: ADME, cell-free. The method, boiled down:
as §1

A short description of series [4]: Stability in human plasma assessed as percentage intact peptide at 100 uM incubated for 48 hrs by LC-HRMS analysis. Format: ADME, cell-free. As to conditions: read-out: Stability. An outline of the steps: as §1
Series [5] can be described thus: Stability in human plasma assessed as percentage intact peptide at 100 uM incubated for 1 hr by LC-HRMS analysis. The series is classed as ADME, cell-free. As to conditions: read-out: Stability. The method, boiled down:
as §1

The nature of series [6]: Stability in human plasma assessed as percentage intact peptide at 100 uM incubated for 30 mins by LC-HRMS analysis. The series is classed as ADME, cell-free. As to conditions: read-out: Stability. The method, boiled down: as §1
A short description of series [7]: Stability in human plasma assessed as percentage intact peptide at 100 uM incubated for 2 hrs by LC-HRMS analysis. Format: ADME, cell-free. As to conditions: read-out: Stability. An outline of the steps:
as §1

Series [8] in a line: Stability in human plasma assessed as percentage intact peptide at 100 uM incubated for 6 hrs by LC-HRMS analysis. Format: ADME, cell-free. As to conditions: read-out: Stability. The method, boiled down:
as §1

For series [9], the target named is Neurotensin receptor type 1 (Homo sapiens, UniProt P30989). The series can be described thus: Displacement of [3H]UR-MK300 from human NSTR1 in HT-29 cells incubated for 2 hrs by liquid scintillation counter. The series is classed as cell-based. For orientation: In a radioligand displacement assay an active substance lowers the binding of a labelled ligand.

Molecules are shown by their SMILES. pKi: −log10 of the molar value.

Chain of Neurotensin receptor type 1 (P30989 whole entry): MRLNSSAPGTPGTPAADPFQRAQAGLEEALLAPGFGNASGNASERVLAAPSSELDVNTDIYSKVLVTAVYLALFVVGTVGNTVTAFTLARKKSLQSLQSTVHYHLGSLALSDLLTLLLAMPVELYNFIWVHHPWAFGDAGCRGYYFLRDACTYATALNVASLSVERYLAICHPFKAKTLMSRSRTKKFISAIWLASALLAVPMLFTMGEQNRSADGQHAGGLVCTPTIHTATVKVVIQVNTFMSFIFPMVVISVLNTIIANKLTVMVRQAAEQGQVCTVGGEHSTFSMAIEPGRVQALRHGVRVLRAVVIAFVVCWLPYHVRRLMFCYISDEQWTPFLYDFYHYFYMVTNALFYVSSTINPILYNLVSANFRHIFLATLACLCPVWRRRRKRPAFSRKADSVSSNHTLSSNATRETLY

With `CC[C@H](C)[C@H](NC(=O)[C@H](Cc1ccc(O)cc1)NC(=O)[C@@H]1CCCN1C(=O)[C@H](CCCNC(=N)N)NC(=O)[C@@H](N)CCCNC(=N)N)C(=O)N[C@@H](CC(C)C)C(=O)O`, the remaining at 24 h, 100 µM in series [1] was less than 1%. Besides, the remaining at 10 min, 100 µM in series [2] was 23.1%. The half-life (in general, the time needed for the level to fall by half in the phase considered) at 100 µM in series [3] is less than 5 min. The remaining at 48 h, 100 µM in [4] was less than 1%. In series [5], the remaining at 1 h, 100 µM was less than 1%.
As for `CC[C@H](C)[C@@H](C(=O)N[C@@H](CC(C)C)C(=O)O)N(C)C(=O)[C@H](Cc1ccc(O)cc1)NC(=O)[C@@H]1CCCN1C(=O)[C@H](CCCNC(=N)N)NC(=O)[C@@H](N)CCCNC(=N)N`, the remaining at 10 min, 100 µM in series [2] came to 2.6%. In addition, the remaining at 0.5 h, 100 µM in series [6] is less than 1%. For the same molecule, the remaining at 2 h, 100 µM in series [7] is less than 1%. In series [5], the remaining at 1 h, 100 µM is less than 1%.
As for `CC[C@H](C)[C@H](NC(=O)[C@H](Cc1ccc(O)cc1)N(C)C(=O)[C@@H]1CCCN1C(=O)[C@H](CCCNC(=N)N)NC(=O)[C@@H](N)CCCNC(=N)N)C(=O)N[C@@H](CC(C)C)C(=O)O`, the remaining at 10 min, 100 µM in series [2] stood at 22.9%. Besides, the remaining at 0.5 h, 100 µM in series [6] was less than 1%. Besides, the remaining at 2 h, 100 µM in series [7] is less than 1%. Moreover, the remaining at 1 h, 100 µM in series [5] was less than 1%.
Take `CC(C)C[C@H](NC(=O)[C@@H](NC(=O)[C@H](Cc1ccc(O)cc1)NC(=O)[C@@H]1CCCN1C(=O)[C@H](CCCNC(=N)N)NC(=O)[C@@H](N)CCCNC(=N)N)C(C)(C)C)C(=O)O.O=C(O)C(F)(F)F.O=C(O)C(F)(F)F.O=C(O)C(F)(F)F`: the remaining at 24 h, 100 µM in series [1] is less than 1%. The remaining at 10 min, 100 µM in series [2] was found to be 10.8%. Moreover, the half-life at 100 µM in series [3] was less than 5 min. Further, the remaining at 48 h, 100 µM in [4] was less than 1%. Moreover, the remaining at 1 h, 100 µM in [5] is less than 1%.
As for `CC[C@H](C)[C@H](NC(=O)[C@H](Cc1ccc(O)cc1)NC(=O)[C@@H]1CCCN1C(=O)[C@H](CCCNC(=N)N)NC(=O)[C@@H](N)CCCNC(=N)N)C(=O)N(C)[C@@H](CC(C)C)C(=O)O`, in [2], the remaining at 10 min, 100 µM was found to be 39.9%. The remaining at 0.5 h, 100 µM in series [6] is less than 1%. Also, in series [7], the remaining at 2 h, 100 µM was less than 1%. For the same molecule, the remaining at 1 h, 100 µM in series [5] is less than 1%.
For the molecule `CC[C@H](C)[C@H](NC(=O)[C@H](Cc1ccc(O)cc1)NC(=O)[C@@H]1CCCN1C(=O)[C@H](CCCNC(=N)N)N(C)C(=O)[C@@H](N)CCCNC(=N)N)C(=O)N[C@@H](CC(C)C)C(=O)O`, the remaining at 10 min, 100 µM in series [2] was more than 99%. For the same molecule, the remaining at 0.5 h, 100 µM in series [6] came out at 93.6%. The remaining at 2 h, 100 µM in series [7] is 66.4%. In [5], the remaining at 1 h, 100 µM is 83.7%.
With `CC(C)C[C@H](NC(=O)[C@@H](NC(=O)[C@H](Cc1ccc(O)cc1)NC(=O)[C@@H]1CCCN1C(=O)[C@H](CCCNC(=N)N)N(C)C(=O)[C@@H](N)CCCNC(=N)N)C(C)(C)C)C(=O)O.O=C(O)C(F)(F)F.O=C(O)C(F)(F)F.O=C(O)C(F)(F)F`, the remaining at 24 h, 100 µM in [1] was more than 99%. In addition, the remaining at 6 h, 100 µM in series [8] was more than 99%. In addition, the half-life at 100 µM in series [3] was more than 2880 min. Moreover, in series [4], the remaining at 48 h, 100 µM was more than 99%. In addition, the pKi – broadly, the Ki on a negative log10 scale, so that one unit is a factor of ten – in series [9] is 8.80. Besides, the remaining at 1 h, 100 µM in [5] is more than 99%.
`CCC(=O)N[C@@H](CCCNC(=N)N)C(=O)N[C@@H](CCCNC(=N)N)C(=O)N1CCC[C@H]1C(=O)N[C@@H](Cc1ccc(O)cc1)C(=O)N[C@H](C(=O)N[C@@H](CC(C)C)C(=O)O)[C@@H](C)CC.O=C(O)C(F)(F)F.O=C(O)C(F)(F)F`: the remaining at 10 min, 100 µM in series [2] was more than 99%. Also, the remaining at 0.5 h, 100 µM in series [6] stood at 84%. The half-life at 100 µM in series [3] lay in the range of 60 to 120 min. The remaining at 1 h, 100 µM in series [5] is 71.8%.
As for `CCC(=O)N[C@@H](CCCNC(=N)N)C(=O)N[C@@H](CCCNC(=N)N)C(=O)N1CCC[C@H]1C(=O)N[C@@H](Cc1ccc(O)cc1)C(=O)N[C@H](C(=O)N[C@@H](CC(C)C)C(=O)O)C(C)(C)C`, in [1], the remaining at 24 h, 100 µM was more than 99%. The remaining at 6 h, 100 µM in [8] was more than 99%. The remaining at 48 h, 100 µM in series [4] worked out at 92.5%. The pKi in series [9] is 7.74. Further, the remaining at 1 h, 100 µM in [5] was more than 99%.
As to `CN[C@@H](CCCNC(=N)N)C(=O)N[C@@H](CCCNC(=N)N)C(=O)N1CCC[C@H]1C(=O)N[C@@H](Cc1ccc(O)cc1)C(=O)N[C@H](C(=O)N[C@@H](CC(C)C)C(=O)O)C(C)(C)C.O=C(O)C(F)(F)F.O=C(O)C(F)(F)F.O=C(O)C(F)(F)F`, the remaining at 24 h, 100 µM in [1] was determined as 98.3%. Further, the remaining at 6 h, 100 µM in series [8] was more than 99%. Further, the half-life at 100 µM in series [3] was more than 2880 min. For the same molecule, the remaining at 48 h, 100 µM in series [4] came to 86.8%. In series [9], this molecule showed a pKi of 9.06. Further, in series [5], the remaining at 1 h, 100 µM was more than 99%.
Regarding `CC[C@H](C)[C@H](NC(=O)[C@H](Cc1ccc(O)cc1)NC(=O)[C@@H]1CCCN1C(=O)[C@H](CCCNC(=N)N)NC(=O)[C@H](CCCNC(=N)N)NC)C(=O)N[C@@H](CC(C)C)C(=O)O.O=C(O)C(F)(F)F.O=C(O)C(F)(F)F.O=C(O)C(F)(F)F`, the remaining at 10 min, 100 µM in series [2] was found to be 92.1%. Also, in series [6], the remaining at 0.5 h, 100 µM was found to be 88.2%. The half-life at 100 µM in series [3] was less than 300 min. Also, in [7], the remaining at 2 h, 100 µM came out at 70.8%. The negative logarithm of the Ki (pKi) in series [9] was 9.65. Also, in series [5], the remaining at 1 h, 100 µM turned out to be 79.7%.
